Measurements published in ChEMBL document CHEMBL4028860 (PLoS One, 2017).
Calls of active or inactive are those of the source. No cut-off for these calls is given here.

What was measured:
THP-1 = test: Cytotoxicity against human THP1 cells assessed as reduction in cell viability by CellTiterGlo assay; type: cell-based
Cyclic GMP-AMP synthase [1] = target: T1, Cyclic GMP-AMP synthase (Homo sapiens, UniProt Q8N884); test: Inhibition of cGAS in human THP1 cells assessed as reduction in salmon sperm dsDNA-induced IFN-beta expression preincubated for 1 hr followed by dsDNA stimulation for 12 hrs by luciferase reporter gene assay; type: cell-based
Cyclic GMP-AMP synthase [2] = target: T1, Cyclic GMP-AMP synthase; test: Inhibition of human cGAS (2 to 522 residues) expressed in Sf9 insect cells assessed as reduction in cGAMP level using ISD DNA as substrate in presence of ATP and GTP incubated for 1 hr followed by Cy5-labeled cGAMP addition measured after 1 hr by fluorescence polarization assay
Method in brief: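 Enzyme reaction uses 100 nM cGAS, 100 nM ISD DNA, 1 mM ATP and 0.3 mM GTP in Hepes/NaCl/Tween-20/MgCl2 buffer, pH 7.5, with compounds. Run 1 h at room temperature, then stopped with 50 mM EDTA. Fluorescence polarization read with 620 nm excitation.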

T1 sequence (Q8N884 whole entry, the tested form may be a part): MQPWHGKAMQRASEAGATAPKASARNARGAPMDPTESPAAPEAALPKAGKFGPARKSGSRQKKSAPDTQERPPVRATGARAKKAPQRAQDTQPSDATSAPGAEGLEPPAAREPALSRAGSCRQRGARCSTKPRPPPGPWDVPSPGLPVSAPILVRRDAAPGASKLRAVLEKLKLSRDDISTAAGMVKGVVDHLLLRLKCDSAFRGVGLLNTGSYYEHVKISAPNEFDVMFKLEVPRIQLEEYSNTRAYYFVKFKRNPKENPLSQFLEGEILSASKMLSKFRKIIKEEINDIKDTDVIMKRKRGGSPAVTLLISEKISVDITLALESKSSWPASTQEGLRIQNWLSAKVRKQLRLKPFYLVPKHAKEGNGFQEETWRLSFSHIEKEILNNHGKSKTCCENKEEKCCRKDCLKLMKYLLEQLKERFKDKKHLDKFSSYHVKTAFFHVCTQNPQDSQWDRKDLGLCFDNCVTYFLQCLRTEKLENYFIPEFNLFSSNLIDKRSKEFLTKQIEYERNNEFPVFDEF

Row | inhibition (Cyclic GMP-AMP synthase [1]) | IC50 (Cyclic GMP-AMP synthase [2]) | Compound | Activity (THP-1)
1 | inactive | – | C[C@@H](CO)NC(=O)c1cnn2c(O)cc(-c3ccccc3)nc12 | Non-Toxic
2 | inactive | – | O=C(O)CNC(=O)c1cnn2c(O)cc(-c3ccccc3)nc12 | Non-Toxic
3 | – | – | O=C(N[C@H]1CCCC[C@H]1C(=O)O)c1cnn2c(O)cc(-c3ccccc3)nc12 | Non-Toxic
4 | – | – | O=C(NCCCNc1nc(Nc2cccc(NC(=O)N3CCCC3)c2)ncc1I)c1cccs1 [BX-795] | Non-Toxic
5 | inactive | – | O=C(NCCO)c1cnn2c(O)cc(-c3ccccc3)nc12 | Non-Toxic
6 | – | 78 µM | Oc1cc(-c2ccccc2)nc2nnnn12 | –
